Results from ChEMBL document CHEMBL1122285, “New myocardial imaging agents: stabilization of radioiodine as a terminal vinyl iodide moiety on tellurium fatty acids” (J Med Chem, 1983).

Columns and labels:
[1] = Tested for distribution of radioactivity of iodine 125 in kidney of rat after 60 min of intravenous administration; assay type: ADME; conditions: in vivo, 1 h
Procedure, shortened: (§1)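 Fischer 344 rats, four per time point, under ether anaesthesia. Each received ~8.6 μCi of 125I-labelled fatty acid (sp act ~20 mCi/mmol) by lateral tail vein in 0.5 mL 6% bovine serum albumin with 10% final ethanol, filtered before injection. Percent injected dose/g was calculated against injectate standards and reported as mean (range). Thyroid weight was taken as body weight × 7.5 mg/100 g.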

Rattus norvegicus [2] = assay: Tested for distribution of radioactivity of iodine 125 in lungs of rat after 30 min of intravenous administration; assay type: ADME, organism-based, Lung; conditions: in vivo, 0.5 h; procedure, shortened: as §1
Rattus norvegicus [3] = assay: Tested for distribution of radioactivity of iodine 125 in liver of rat after 30 min of intravenous administration; assay type: ADME, organism-based; conditions: in vivo, 0.5 h; procedure, shortened: as §1
Rattus norvegicus [4] = assay: Tested for distribution of radioactivity in heart of rat after 2 hours of intravenous administration; assay type: ADME, organism-based; conditions: in vivo; procedure, shortened: as §1
Rattus norvegicus [5] = assay: Tested for distribution of radioactivity of iodine 125 in lungs of rat after 60 min of intravenous administration; assay type: ADME, organism-based, Lung; conditions: in vivo, 1 h; procedure, shortened: as §1
Rattus norvegicus [6] = assay: Tested for distribution of radioactivity of iodine 125 in kidney of rat after 4 hours of intravenous administration; assay type: ADME, organism-based; conditions: in vivo; procedure, shortened: as §1
Rattus norvegicus [7] = assay: Tested for distribution of radioactivity of iodine 125 in kidney of rat after 2 hours of intravenous administration; assay type: ADME, organism-based; conditions: in vivo; procedure, shortened: as §1
Rattus norvegicus [8] = assay: Tested for distribution of radioactivity of iodine 125 in liver of rat after 60 min of intravenous administration; assay type: ADME, organism-based; conditions: in vivo, 1 h; procedure, shortened: as §1
Rattus norvegicus [9] = assay: Tested for distribution of radioactivity iodine 125 in heart of rat after 60 min of intravenous administration; assay type: ADME, organism-based; conditions: in vivo, 1 h; procedure, shortened: as §1
Rattus norvegicus [10] = assay: Tested for distribution of radioactivity of iodine 125 in blood of rat after 60 min of intravenous administration; assay type: ADME, organism-based; conditions: in vivo, 1 h; procedure, shortened: as §1
Rattus norvegicus [11] = assay: Tested for distribution of radioactivity of iodine 125 in lungs of rat after 5 min of intravenous administration; assay type: ADME, organism-based, Lung; conditions: in vivo; procedure, shortened: as §1
Rattus norvegicus [12] = assay: Tested for distribution of radioactivity of iodine 125 in lungs of rat after 2 hours of intravenous administration; assay type: ADME, organism-based, Lung; conditions: in vivo; procedure, shortened: as §1
Rattus norvegicus [13] = assay: Tested for distribution of radioactivity of iodine 125 in kidney of rat after 5 min of intravenous administration; assay type: ADME, organism-based; conditions: in vivo; procedure, shortened: as §1
Rattus norvegicus [14] = assay: Tested for distribution of radioactivity of iodine 125 in liver of rat after 2 hr of intravenous administration; assay type: ADME, organism-based; conditions: in vivo; procedure, shortened: as §1
Rattus norvegicus [15] = assay: Tested for distribution of radioactivity of iodine 125 in liver of rat after 5 min of intravenous administration; assay type: ADME, organism-based; conditions: in vivo; procedure, shortened: as §1
Rattus norvegicus [16] = assay: Tested for distribution of radioactivity of iodine 125 in blood of rat after 4 hours of intravenous administration; assay type: ADME, organism-based; conditions: in vivo; procedure, shortened: as §1
Rattus norvegicus [17] = assay: Tested for distribution of radioactivity iodine 125 in heart of rat after 4 hours of intravenous administration; assay type: ADME, organism-based; conditions: in vivo; procedure, shortened: as §1
Rattus norvegicus [18] = assay: Tested for distribution of radioactivity of iodine 125 in thyroid of rat after 60 min of intravenous administration; assay type: ADME, organism-based, Thyroid gland; conditions: in vivo, 1 h; procedure, shortened: as §1
Rattus norvegicus [19] = assay: Tested for distribution of radioactivity of iodine 125 in blood of rat after 2 hour of intravenous administration; assay type: ADME, organism-based; conditions: in vivo; procedure, shortened: as §1
Rattus norvegicus [20] = assay: Tested for distribution of radioactivity of iodine 125 in kidney of rat after 30 min of intravenous administration; assay type: ADME, organism-based; conditions: in vivo, 0.5 h; procedure, shortened: as §1
Rattus norvegicus [21] = assay: Tested for distribution of radioactivity of iodine 125 in thyroid of rat after 30 min of intravenous administration; assay type: ADME, organism-based, Thyroid gland; conditions: in vivo, 0.5 h; procedure, shortened: as §1
Rattus norvegicus [22] = assay: Tested for distribution of radioactivity iodine 125 in heart of rat after 30 min of intravenous administration (value in parentheses indicates range); assay type: ADME, organism-based; conditions: in vivo, 0.5 h; procedure, shortened: as §1
Rattus norvegicus [23] = assay: Tested for distribution of radioactivity of iodine 125 in liver of rat after 4 hr of intravenous administration; assay type: ADME, organism-based; conditions: in vivo; procedure, shortened: as §1
Rattus norvegicus [24] = assay: Tested for distribution of radioactivity of iodine 125 in thyroid of rat after 5 min of intravenous administration; assay type: ADME, organism-based, Thyroid gland; conditions: in vivo; procedure, shortened: as §1
Rattus norvegicus [25] = assay: Tested for distribution of radioactivity of iodine 125 in heart of rat after 5 min of intravenous administration; assay type: ADME, organism-based; conditions: in vivo; procedure, shortened: as §1
Rattus norvegicus [26] = assay: Tested for distribution of radioactivity of iodine 125 in blood of rat after 30 min of intravenous administration; assay type: ADME, organism-based; conditions: in vivo, 0.5 h; procedure, shortened: as §1
Rattus norvegicus [27] = assay: Tested for distribution of radioactivity of iodine 125 in blood of rat after 5 min of intravenous administration; assay type: ADME, organism-based; conditions: in vivo; procedure, shortened: as §1
Rattus norvegicus [28] = assay: Tested for distribution of radioactivity of iodine 125 in thyroid of rat after 4 hr of intravenous administration; assay type: ADME, organism-based, Thyroid gland; conditions: in vivo; procedure, shortened: as §1
Rattus norvegicus [29] = assay: Tested for distribution of radioactivity of iodine 125 in thyroid of rat after 2 hr of intravenous administration; assay type: ADME, organism-based, Thyroid gland; conditions: in vivo; procedure, shortened: as §1

## O=C(O)CCCCC[Te]CCCCCCCCC/C=C/I
[1]
  Injected dose/g: 0.95%
Rattus norvegicus [2]
  Injected dose/g: 0.96%
Rattus norvegicus [3]
  Injected dose/g: 5.63%
Rattus norvegicus [4]
  Injected dose/g: 2.86%
Rattus norvegicus [5]
  Injected dose/g: 1%
Rattus norvegicus [6]
  Injected dose/g: 0.77%
Rattus norvegicus [7]
  Injected dose/g: 0.88%
Rattus norvegicus [8]
  Injected dose/g: 5.33%
Rattus norvegicus [9]
  Injected dose/g: 2.96%
Rattus norvegicus [10]
  Injected dose/g: 0.22%
Rattus norvegicus [11]
  Injected dose/g: 1.29%
Rattus norvegicus [12]
  Injected dose/g: 1%
Rattus norvegicus [13]
  Injected dose/g: 1.05%
Rattus norvegicus [14]
  Injected dose/g: 4.78%
Rattus norvegicus [15]
  Injected dose/g: 6.18%
Rattus norvegicus [16]
  Injected dose/g: 0.27%
Rattus norvegicus [17]
  Injected dose/g: 2.37%
Rattus norvegicus [18]
  Injected dose/g: 22.2%
Rattus norvegicus [19]
  Injected dose/g: 0.23%
Rattus norvegicus [20]
  Injected dose/g: 0.89%
Rattus norvegicus [21]
  Injected dose/g: 13.5%
Rattus norvegicus [22]
  Injected dose/g: 2.78%
Rattus norvegicus [23]
  Injected dose/g: 4.4%
Rattus norvegicus [24]
  Injected dose/g: 8.54%
Rattus norvegicus [25]
  Injected dose/g: 3.47%
Rattus norvegicus [26]
  Injected dose/g: 0.22%
Rattus norvegicus [27]
  Injected dose/g: 0.26%
Rattus norvegicus [28]
  Injected dose/g: 69.8%
Rattus norvegicus [29]
  Injected dose/g: 43.8%
